Active and inactive are the calls of the source. The calls are words filed in the database; no cut-off is given here.
Key:
[1] = tested on: Rattus norvegicus; assay: Anticonvulsant activity was determined in rat; 1 indicates 100 mg/kg or less; format: functional
[2] = tested on: Mus musculus; assay: Anticonvulsant activity was determined in mice; 1 indicates 100 mg/kg or less; format: functional
How it was run: (§1)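 Phase I screen in CF1 mice: compound suspended in 0.5% aqueous methylcellulose, given ip at 30, 100 and 300 mg/kg; MES, scMet and rotorod toxicity read at 30 min and 4 h. Class 1 = activity at 100 mg/kg or less; 2 = activity above 100 mg/kg; 3 = none up to 300 mg/kg.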

[3] = tested on: Rattus norvegicus; assay: Effective dose for anticonvulsant activity determined in rats using subcutaneous Met test procedure. (Phase VIA); No protection; format: functional, organism-based
[4] = tested on: Mus musculus; assay: Effective dose for anticonvulsant activity determined in mice using subcutaneous Met test procedure. (Phase II); No protection; format: functional, organism-based
[5] = tested on: Rattus norvegicus; assay: Anticonvulsant activity was determined; 2 indicates at doses greater than 100 mg/kg in rat; format: functional
[6] = tested on: Mus musculus; assay: Anticonvulsant activity was determined; 2 indicates at doses greater than 100 mg/kg in mice; format: functional; how it was run: as §1
[7] = tested on: Rattus norvegicus; assay: ALT/GPT activity in male rats on day 2 after ip administration of 100 mg/kg.; format: functional; conditions: route intraperitoneal
How it was run: (§2)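 Male Fischer 344 rats (200-245 g), four per group, housed singly in metabolism cages; day 0 control values taken, then a single ip dose of 100 mg/kg or vehicle (25% DMSO in corn oil). Pair-fed controls. Urine volume measured at 24 h intervals. At 48 h, under ether, blood drawn from the dorsal aorta; plasma assayed for ALT/GPT and BUN; kidney and liver weighed. Means ± SE.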

[8] = tested on: Rattus norvegicus; assay: Urine volume collected for biochemical tests after an ip dose of 100 mg/kg at day 1 in male rats.; format: functional; conditions: route intraperitoneal; how it was run: as §2
[9] = tested on: Rattus norvegicus; assay: Urine volume collected for biochemical tests after an ip dose of 100 mg/kg at day 2 in male rats.; format: functional; conditions: route intraperitoneal; how it was run: as §2
[10] = tested on: Rattus norvegicus; assay: Change in kidney weight on day 2 in male rats after ip administration of 100 mg/kg; expressed as kidney weight (g/100 g of body weight); format: functional; conditions: route intraperitoneal; how it was run: as §2
[11] = tested on: Mus musculus; assay: Effective dose for anticonvulsant activity determined in mice using subcutaneous Met test procedure. (Phase II); format: functional; conditions: sc
[12] = tested on: Rattus norvegicus; assay: Change in liver weight determined in male rats on day 2 after ip administration of 100 mg/kg; expressed as liver weight (g/100 g of body weight); format: functional; conditions: route intraperitoneal; how it was run: as §2
[13] = Toxic dose determined in rats using MES test procedure. (Phase VIA); format: toxicity; conditions: rat, in vivo
How it was run: (§3)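 Phase VIA oral dosing in male Sprague–Dawley rats; MES and scMet ED50 and TD50 in mg/kg, each read at the time of peak effect; range in parentheses.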

[14] = tested on: Rattus norvegicus; assay: Change in the blood urea nitrogen concentration on day 0 determined in male rats after ip administration of 100 mg/kg; Expressed as blood urea nitrogen concentration (mg %); format: functional; conditions: route intraperitoneal; how it was run: as §2
[15] = Toxic dose determined in mice using MES test procedure. (Phase II); format: toxicity; conditions: mouse, in vivo
[16] = tested on: Rattus norvegicus; assay: Effective dose for anticonvulsant activity determined in rats using subcutaneous Met test procedure. (Phase VIA); format: functional; conditions: sc; how it was run: as §3
[17] = organism: Rattus norvegicus; assay: Effective dose for anticonvulsant activity determined in rats using MES test procedure. (Phase VIA); format: functional; how it was run: as §3
[18] = tested on: Rattus norvegicus; assay: Urine volume collected for biochemical tests after an ip dose of 100 mg/kg at 0 day in male rats.; format: functional; conditions: route intraperitoneal; how it was run: as §2
[19] = tested on: Rattus norvegicus; assay: Change in the blood urea nitrogen concentration on day 2 determined in male rats after ip administration of 100 mg/kg; Expressed as blood urea nitrogen concentration (mg %); format: functional; conditions: route intraperitoneal; how it was run: as §2
[20] = target: Sodium channel alpha subunits; brain (Types I, II, III) (Rattus norvegicus, UniProt P04775+P04774+P08104); assay: Inhibition of [3H]BTX-B binding to neurotoxin site 2 of sodium channel of rat cerebral cortex synaptoneurosomes; format: tissue-based
How it was run: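 Synaptoneurosomes from rat cerebral cortex were incubated with [3H]BTX-B (2.0 nM final) in HEPES, pH 7.4 at 25 °C, with 130 mM choline chloride, at 37 °C for 45 min. Reactions were stopped by rapid vacuum filtration onto glass fibre filters, and bound radioactivity was compared with control. IC50 was read from log concentration (10–800 µM) versus percent specific binding.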

[21] = tested on: Mus musculus; assay: Anticonvulsant activity; 3 indicates no activity at doses up to and including 300 mg/kg in mice.; format: functional; how it was run: as §1
[22] = tested on: Rattus norvegicus; assay: Anticonvulsant activity determined in rats at an oral dose of 50 mg/kg of phase VIA trials; active; format: functional
[23] = organism: Mus musculus; assay: Effective dose for anticonvulsant activity determined in mice using MES test procedure. (Phase II); format: functional
[24] = tested on: Mus musculus; assay: Effective dose for anticonvulsant activity determined in mice using subcutaneous Met test procedure. (Phase II); Potentiates; format: functional, organism-based
[25] = tested on: Rattus norvegicus; assay: Anticonvulsant activity was determined; 3 indicates no activity at doses up to and including 300 mg/kg in rat; format: functional
[26] = organism: Rattus norvegicus; assay: Effective dose for anticonvulsant activity determined in rats using MES test procedure. (Phase VIA, parentheses value indicate 95% confidence limits); format: functional; how it was run: as §3
[27] = organism: Rattus norvegicus; assay: Protective index measured as the […].; format: functional
[28] = Toxic dose determined in rats using MES test procedure. (Phase VIA, parentheses value indicate 95% confidence limits); format: toxicity, organism-based; conditions: rat, in vivo; how it was run: as §3

## CCOC(=O)[C@@H]1C(=O)C=C(NC2CCCCC2)C[C@H]1C
[1]
  Anticonvulsant activity: 1
[2]
  Anticonvulsant activity: 1

## O=C1NC(=O)C(c2ccccc2)(c2ccccc2)N1
[3]
  ED50: inactive
[4]
  ED50: inactive

## COC(=O)[C@@H]1C(=O)C=C(NNc2ccccc2)C[C@H]1C
[5]
  Anticonvulsant activity: 2
[6]
  Anticonvulsant activity: 2

## COC(=O)[C@@H]1C(=O)C=C(Nc2ccc(Cl)cc2)C[C@H]1C
[7]
  ALT/GPT: 25 U/L
[8]
  Urine volume: 9.6 mL
[9]
  Urine volume: 10.2 mL
[10]
  Activity: 0.35
[11]
  ED50: > 254 mg/kg
[12]
  Activity: 4.16
[13]
  TD50: > 380 mg/kg
[14]
  Activity: 14%
[15]
  TD50: 255 mg/kg
[16]
  ED50: > 190 mg/kg
[17]
  ED50: 5.8 mg/kg
[18]
  Urine volume: 13.8 mL
[19]
  Activity: 14%
[20]
  IC50: 489 µM

## COC(=O)[C@@H]1C(=O)C=C(Nc2cc(OC)ccc2Cl)C[C@H]1C
[6]
  Anticonvulsant activity: 2

## CCC1(c2ccccc2)C(=O)NC(=O)NC1=O [PHENOBARBITAL]
[20]
  IC50: 2.5 µM

## CCOC(=O)[C@@H]1C(=O)C=C(Nc2ccc(Cl)c(Cl)c2Cl)C[C@H]1C
[6]
  Anticonvulsant activity: 2

## COC(=O)[C@@H]1C(=O)C=C(Nc2ccccc2O)C[C@H]1C
[21]
  Anticonvulsant activity: 3

## COC(=O)[C@@H]1C(=O)C=C(Nc2ccc(Cl)c(Cl)c2)C[C@H]1C
[2]
  Anticonvulsant activity: 1

## COC(=O)[C@@H]1C(=O)C=C(Nc2ccccc2C)C[C@H]1C
[21]
  Anticonvulsant activity: 3

## COC(=O)[C@@H]1C(=O)C=C(Nc2ccc(Cl)c(Cl)c2Cl)C[C@H]1C
[21]
  Anticonvulsant activity: 3

## COC(=O)[C@@H]1C(=O)C=C(Nc2ccc(Cl)cn2)C[C@H]1C
[22]
  Anticonvulsant activity: 1
[2]
  Anticonvulsant activity: 1

## Nc1nnc(-c2cccc(Cl)c2Cl)c(N)n1 [LAMOTRIGINE]
[23]
  ED50: 2.6 mg/kg
[20]
  IC50: 114 µM

## COC(=O)[C@@H]1C(=O)C=C(Nc2ccc(Cl)cc2Cl)C[C@H]1C
[2]
  Anticonvulsant activity: 1

## CCOC(=O)[C@@H]1C(=O)C=C(Nc2ccc(Cl)c(Cl)c2)C[C@H]1C
[6]
  Anticonvulsant activity: 2

## CCOC(=O)[C@@H]1C(=O)C=C(Nc2cc(Cl)c(Cl)c(Cl)c2)C[C@H]1C
[6]
  Anticonvulsant activity: 2

## CCOC(=O)[C@@H]1C(=O)C=C(Nc2cc(Cl)c(Cl)cc2Cl)C[C@H]1C
[21]
  Anticonvulsant activity: 3

## COC(=O)[C@@H]1C(=O)C=C(Nc2c(Cl)cccc2Cl)C[C@H]1C
[21]
  Anticonvulsant activity: 3

## COC(=O)[C@@H]1C(=O)C=C(Nc2cc(C)ccc2OC)C[C@H]1C
[6]
  Anticonvulsant activity: 2

## NC(=O)N1c2ccccc2C=Cc2ccccc21 [CARBAMAZEPINE]
[23]
  ED50: 8.8 mg/kg
[24]
  ED50: Convulsant
[3]
  ED50: inactive
[17]
  ED50: 8.5 mg/kg

## COC(=O)[C@@H]1C(=O)C=C(Nc2ccccc2I)C[C@H]1C
[2]
  Anticonvulsant activity: 1

## CCOC(=O)[C@@H]1C(=O)C=C(Nc2ccc(OC)c(Cl)c2)C[C@H]1C
[21]
  Anticonvulsant activity: 3

## COC(=O)[C@@H]1C(=O)C=C(Nc2ccccc2Br)C[C@H]1C
[21]
  Anticonvulsant activity: 3

## CCOC(=O)[C@@H]1C(=O)C=C(Nc2ccccc2Cl)C[C@H]1C
[21]
  Anticonvulsant activity: 3

## COC(=O)[C@@H]1C(=O)C=C(Nc2ccc(OC)c(Cl)c2)C[C@H]1C
[21]
  Anticonvulsant activity: 3

## COC(=O)[C@@H]1C(=O)C=C(Nc2ccccc2OC)C[C@H]1C
[21]
  Anticonvulsant activity: 3

## COC(=O)[C@@H]1C(=O)C=C(Nc2ccccc2[N+](=O)[O-])C[C@H]1C
[6]
  Anticonvulsant activity: 2

## CN1C(=O)CN=C(c2ccccc2)c2cc(Cl)ccc21 [DIAZEPAM]
[20]
  IC50: 152 µM

## COC(=O)[C@@H]1C(=O)C=C(NC2CCCCC2)C[C@H]1C
[25]
  Anticonvulsant activity: 3
[21]
  Anticonvulsant activity: 3

## COC(=O)[C@@H]1C(=O)C=C(Nc2ccccc2S(N)(=O)=O)C[C@H]1C
[21]
  Anticonvulsant activity: 3

## COC(=O)[C@@H]1C(=O)C=C(Nc2ccc(OC(F)(F)F)cc2)C[C@H]1C
[23]
  ED50: 22.4 mg/kg
[11]
  ED50: 114 mg/kg
[13]
  TD50: > 158 mg/kg
[15]
  TD50: 122 mg/kg
[16]
  ED50: > 79 mg/kg
[17]
  ED50: 9.3 mg/kg
[20]
  IC50: 170 µM

## CCOC(=O)[C@@H]1C(=O)C=C(Nc2ccc(Cl)cc2Cl)C[C@H]1C
[2]
  Anticonvulsant activity: 1

## CCOC(=O)[C@@H]1C(=O)C=C(NNc2ccccc2)C[C@H]1C
[25]
  Anticonvulsant activity: 3
[21]
  Anticonvulsant activity: 3

## CCOC(=O)[C@@H]1C(=O)C=C(Nc2ccc(Cl)cn2)C[C@H]1C
[1]
  Anticonvulsant activity: 1
[26]
  ED50: 12.1 mg/kg
[27]
  PI: 28.4
[28]
  TD50: > 344 mg/kg
[2]
  Anticonvulsant activity: 1

## COC(=O)[C@@H]1C(=O)C=C(Nc2ccccc2C#N)C[C@H]1C
[6]
  Anticonvulsant activity: 2

## COC(=O)[C@@H]1C(=O)C=C(Nc2ccccc2Cl)C[C@H]1C
[2]
  Anticonvulsant activity: 1

## CCOC(=O)[C@@H]1C(=O)C=C(Nc2cc(Cl)ccc2Cl)C[C@H]1C
[21]
  Anticonvulsant activity: 3

## COC(=O)[C@@H]1C(=O)C=C(Nc2cc(Cl)c(Cl)cc2Cl)C[C@H]1C
[2]
  Anticonvulsant activity: 1

## CCOC(=O)[C@@H]1C(=O)C=C(Nc2cc(Cl)cc(Cl)c2)C[C@H]1C
[21]
  Anticonvulsant activity: 3

## COC(=O)[C@@H]1C(=O)C=C(Nc2cc(Cl)cc(Cl)c2)C[C@H]1C
[21]
  Anticonvulsant activity: 3

## CCOC(=O)[C@@H]1C(=O)C=C(Nc2cc(C)ccc2OC)C[C@H]1C
[2]
  Anticonvulsant activity: 1

## CCOC(=O)[C@@H]1C(=O)C=C(Nc2c(Cl)cccc2Cl)C[C@H]1C
[21]
  Anticonvulsant activity: 3

## CCOC(=O)[C@@H]1C(=O)C=C(Nc2ccccc2N)C[C@H]1C
[21]
  Anticonvulsant activity: 3

## CCc1ccccc1NC1=CC(=O)[C@@H](C(=O)OC)[C@H](C)C1
[2]
  Anticonvulsant activity: 1

## COC(=O)[C@@H]1C(=O)C=C(Nc2cc(Cl)ccc2Cl)C[C@H]1C
[2]
  Anticonvulsant activity: 1

## COC(=O)[C@@H]1C(=O)C=C(Nc2ccccc2F)C[C@H]1C
[6]
  Anticonvulsant activity: 2

## COC(=O)[C@@H]1C(=O)C=C(Nc2ccccc2C(F)(F)F)C[C@H]1C
[6]
  Anticonvulsant activity: 2

From ChEMBL document CHEMBL1128458, “Synthesis and anticonvulsant activity of enaminones. 3. Investigations on 4'-, 3'-, and 2'-substituted and polysubstituted anilino compounds, sodium channel binding studies, and toxicity evaluations” (J Med Chem, 1995)
